Measured values as given in ChEMBL document CHEMBL1127376, “Agents combining thromboxane receptor antagonism with thromboxane synthase inhibition: [[[2-(1H-imidazol-1-yl)ethylidene]amino]oxy]alkanoic acids” (J Med Chem, 1994).

Legend:
[1] = target: T1, Thromboxane A2 receptor (Homo sapiens, UniProt P21731); assay: In vitro thromboxane-A2 receptor binding affinity to displace by 50% [3H]-SQ 29548 binding from washed human platelets
T1 sequence (P21731 whole entry): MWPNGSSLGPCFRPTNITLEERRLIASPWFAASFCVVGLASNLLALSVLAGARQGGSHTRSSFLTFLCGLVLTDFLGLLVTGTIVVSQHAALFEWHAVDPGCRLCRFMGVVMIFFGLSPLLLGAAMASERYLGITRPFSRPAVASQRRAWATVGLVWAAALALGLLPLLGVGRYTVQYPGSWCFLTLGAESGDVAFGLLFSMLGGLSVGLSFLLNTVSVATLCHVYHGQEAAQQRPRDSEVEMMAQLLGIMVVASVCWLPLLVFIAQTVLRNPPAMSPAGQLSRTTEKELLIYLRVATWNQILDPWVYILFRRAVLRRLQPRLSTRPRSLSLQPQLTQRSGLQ

[2] = target: T2, Thromboxane-A synthase (Rattus norvegicus, UniProt P49430); assay: In vitro inhibition of thromboxane-A2 synthase in rat whole blood during clotting at 37 degrees Centigrade; type: tissue-based
T2 sequence (P49430 whole entry): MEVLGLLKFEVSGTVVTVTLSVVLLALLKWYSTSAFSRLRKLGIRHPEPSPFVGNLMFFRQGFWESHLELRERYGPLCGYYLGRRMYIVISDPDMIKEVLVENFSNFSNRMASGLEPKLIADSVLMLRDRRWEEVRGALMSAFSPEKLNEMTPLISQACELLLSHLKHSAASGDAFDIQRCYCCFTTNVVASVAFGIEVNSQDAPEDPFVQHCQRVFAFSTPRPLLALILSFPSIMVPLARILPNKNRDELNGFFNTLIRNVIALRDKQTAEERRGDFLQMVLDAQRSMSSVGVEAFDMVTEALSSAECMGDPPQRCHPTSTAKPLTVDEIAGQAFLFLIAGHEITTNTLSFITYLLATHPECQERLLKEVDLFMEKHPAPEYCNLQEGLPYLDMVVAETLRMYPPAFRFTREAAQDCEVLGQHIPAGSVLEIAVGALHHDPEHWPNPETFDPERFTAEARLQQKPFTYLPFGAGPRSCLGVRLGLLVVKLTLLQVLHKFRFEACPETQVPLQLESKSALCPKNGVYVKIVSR
Method in brief: (§1)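 Rat whole blood allowed to clot 1 h at 37 °C with test agent, then spun for serum, stored -20 °C. Serum TxB2 measured by RIA with [3H]TxB2 and rabbit antiserum, incubated 16–24 h at 4 °C, charcoal separation, scintillation counting.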

[3] = species: Homo sapiens; assay: Tested in vitro for the umolar concentration required to inhibit U-46,619-induced platelet aggregation in human platelet rich plasma (PRP); type: functional
Method in brief: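 Citrated human blood (3.8%, 9:1), PRP by centrifugation. PRP preincubated 5 min at 37 °C with vehicle or compound, then challenged with a submaximal U46619 concentration chosen from a concentration–response curve. Aggregation followed by photoelectric aggregometry.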

[4] = target: T3, Thromboxane-A synthase (Rattus norvegicus) (UniProt P49430); assay: Tested for the in vitro inhibition of thromboxane-A2 synthase in rat whole blood during clotting at 37 degrees Celsius at >1 uM; type: tissue-based; method in brief: as §1
T3 sequence (whole entry): T2 sequence (P49430 whole entry)

[5] = target: T3, Thromboxane-A synthase (Rattus norvegicus); assay: Tested for in vitro inhibition of TxA synthase in rat whole blood at 1 uM; type: tissue-based

| SMILES | IC50 [1] | IC50 [2] | IC50 [3] | inhibition [4] | inhibition [5] |
| --- | --- | --- | --- | --- | --- |
| O=C(O)Cc1ccc(CCNS(=O)(=O)c2ccc(Cl)cc2)cc1 [DALTROBAN] | – | > 100000 nM | – | – | – |
| CCCCCC/C(Cn1ccnc1)=N/OCCCCC(=O)O | 12200 nM | 40 nM | – | – | – |
| O=C(O)CCCCO/N=C(\Cn1ccnc1)C1CCCCC1 | 53100 nM | 40 nM | 2440 nM | – | – |
| O=C(O)/C=C/c1ccc(Cn2ccnc2)cc1 [OZAGREL] | > 100000 nM | – | – | – | – |
| CCCCCC/C(Cn1ccnc1)=N\OCCCCC(=O)O | 19700 nM | 360 nM | – | – | – |
| O=C(O)CCCCO/N=C(/Cn1ccnc1)C1CCCCC1 | 27300 nM | 640 nM | – | – | – |
| O=C(O)CCCCO/N=C(/Cn1ccnc1)c1ccccc1 | 46200 nM | 270 nM | – | – | – |
| O=C(O)CCCO/N=C(\Cn1ccnc1)C1CCCCC1 | > 100000 nM | > 1000 nM | – | – | 8% |
| O=C(O)CCCO/N=C(\Cn1ccnc1)c1ccccc1 | > 100000 nM | > 1000 nM | – | – | 17% |
| O=C(O)CCCCCO/N=C(\Cn1ccnc1)c1ccccc1 | 74500 nM | > 1000 nM | – | – | 2% |
| CS(=O)(=O)c1ccc(/C(=N\OCCCCC(=O)O)C(Cc2ccccc2)n2ccnc2)cc1 (centres undefined) | 21000 nM | > 1000 nM | – | 12% | – |
| CSc1ccc(/C(=N\OCCCCC(=O)O)C(Cc2ccccc2)n2ccnc2)cc1 (centres undefined) | 7500 nM | > 1000 nM | – | 49% | – |
| CC(/C(=N/OCCCCC(=O)O)c1ccccc1)n1ccnc1 (centres undefined) | 73000 nM | > 1000 nM | – | 37% | – |
| O=C(O)CCCCO/N=C(\Cn1ccnc1)c1ccccc1 | 14700 nM | 170 nM | – | – | – |
| O=C(O)CCCO/N=C(/Cn1ccnc1)C1CCCCC1 | 49300 nM | > 1000 nM | – | – | 44% |
| C/C(=N\OCCCCC(=O)O)C(Cc1ccccc1)n1ccnc1 (centres undefined) | 23400 nM | 200 nM | – | – | – |
| O=C(O)CCCCCO/N=C(\Cn1ccnc1)C1CCCCC1 | 23900 nM | > 1000 nM | – | – | 19% |
| CC(/C(=N\OCCCCC(=O)O)c1ccccc1)n1ccnc1 (centres undefined) | 295000 nM | 160 nM | – | – | – |
| CC(C)(CCCO/N=C(\c1ccccc1)C(Cc1ccccc1)n1ccnc1)C(=O)O (centres undefined) | 4160 nM | 760 nM | – | – | – |
| O=C(O)CCCCO/N=C(\C1CCCCC1)C(Cc1ccccn1)n1ccnc1 (centres undefined) | 3280 nM | 300 nM | – | – | – |
| O=C(O)CCCCO/N=C(\Cn1ccnc1)c1cccnc1 | > 100000 nM | > 1000 nM | – | – | 24% |

Second part, the compound after the results:

| IC50 [1] | IC50 [2] | IC50 [3] | inhibition [4] | inhibition [5] | SMILES |
| --- | --- | --- | --- | --- | --- |
| 50 nM | 900 nM | – | – | – | O=C(O)CCCCO/N=C(\C1CCCCC1)C(Cc1ccc(C(F)(F)F)cc1)n1ccnc1 (centres undefined) |
| 1160 nM | 20 nM | 2100 nM | – | – | O=C(O)CCCCO/N=C(/c1ccccc1)C(Cc1ccccc1)n1ccnc1 (centres undefined) |
| 170 nM | 250 nM | – | – | – | O=C(O)CCCCO/N=C(/c1ccccc1)C(Cc1ccc(Cl)cc1)n1ccnc1 (centres undefined) |
| 170 nM | 50 nM | 370 nM | – | – | O=C(O)CCCCO/N=C(\c1ccccc1)C(Cc1ccccc1)n1ccnc1 (centres undefined) |
| 160 nM | 1100 nM | – | – | – | O=C(O)CCCCCO/N=C(\c1ccccc1)C(Cc1ccccc1)n1ccnc1 (centres undefined) |
| 1900 nM | > 1000 nM | – | 43% | – | O=C(O)CCCCO/N=C(\C1CCCCC1)C(CC1CCCCC1)n1ccnc1 (centres undefined) |
| 1040 nM | > 1000 nM | – | 47% | – | O=C(O)/C=C/CCCO/N=C(\c1ccccc1)C(Cc1ccccc1)n1ccnc1 (centres undefined) |
| 80 nM | 60 nM | 440 nM | – | – | O=C(O)CCCCO/N=C(\C1CCCCC1)C(Cc1ccccc1)n1ccnc1 (centres undefined) |
| 70 nM | 140 nM | – | – | – | Cc1ccc(CC(/C(=N/OCCCCC(=O)O)C2CCCCC2)n2ccnc2)cc1 (centres undefined) |
| 2100 nM | 30 nM | 3300 nM | – | – | O=C(O)CCCCO/N=C(/c1cccnc1)c1cccc(C(F)(F)F)c1 [RIDOGREL] |
| 40 nM | 390 nM | 210 nM | – | – | O=C(O)CCCCO/N=C(\c1ccccc1)C(Cc1ccc(F)cc1)n1ccnc1 (centres undefined) |
| 20 nM | 370 nM | 300 nM | – | – | O=C(O)CCCCO/N=C(\C1CCCCC1)C(Cc1ccc(F)cc1)n1ccnc1 (centres undefined) |
| 3000 nM | 50 nM | – | – | – | CCCCCC/C(=N\OCCCCC(=O)O)C(Cc1ccccc1)n1ccnc1 (centres undefined) |
| 520 nM | 710 nM | – | – | – | O=C(CCCCO/N=C(\C1CCCCC1)C(Cc1ccccc1)n1ccnc1)NO (centres undefined) |
| 230 nM | 530 nM | – | – | – | CC(C)(CCO/N=C(\c1ccccc1)C(Cc1ccccc1)n1ccnc1)CC(=O)O (centres undefined) |
| 530 nM | 60 nM | 280 nM | – | – | O=C(O)CCCCO/N=C(/c1ccccc1)C(Cc1ccc(F)cc1)n1ccnc1 (centres undefined) |
| 40 nM | 890 nM | – | – | – | O=C(O)CCCCO/N=C(\c1ccccc1)C(Cc1ccc(Cl)cc1)n1ccnc1 (centres undefined) |
| 970 nM | 100 nM | – | – | – | O=C(O)CCCCO/N=C(/C1CCCCC1)C(Cc1ccccc1)n1ccnc1 (centres undefined) |
| 970 nM | > 1000 nM | – | 26% | – | O=C(O)CCCCCO/N=C(/c1ccccc1)C(Cc1ccccc1)n1ccnc1 (centres undefined) |
| 280 nM | 100 nM | – | – | – | O=C(O)CCCCO/N=C(\C1CCCCC1)C(Cc1ccco1)n1ccnc1 (centres undefined) |
| 190 nM | 70 nM | – | – | – | O=C(O)CCCCO/N=C(\C1CCCCC1)C(Cc1cnccn1)n1ccnc1 (centres undefined) |
| 140 nM | 250 nM | – | – | – | O=C(O)CCCCO/N=C(/C1CCCCC1)C(Cc1cccc(F)c1)n1ccnc1 (centres undefined) |
| 120 nM | > 1000 nM | – | 26% | – | O=C(O)/C=C/CCO/N=C(\c1ccccc1)C(Cc1ccccc1)n1ccnc1 (centres undefined) |
| 2390 nM | > 1000 nM | – | 15% | – | O=C(O)CCCCO/N=C(\c1ccc(Br)cc1)C(Cc1ccccc1)n1ccnc1 (centres undefined) |
| 230 nM | > 1000 nM | – | 32% | – | CS(=O)(=O)c1ccc(CC(/C(=N/OCCCCC(=O)O)C2CCCCC2)n2ccnc2)cc1 (centres undefined) |
| 30 nM | 270 nM | – | – | – | O=C(O)CCCCO/N=C(\C1CCCCC1)C(Cc1cccc(F)c1)n1ccnc1 (centres undefined) |
| 1300 nM | 430 nM | – | – | – | CCOC(=O)CCCCO/N=C(\C1CCCCC1)C(Cc1ccccc1)n1ccnc1 (centres undefined) |
| 300 nM | 350 nM | – | – | – | O=C(O)CCCCO/N=C(\C1CCCCC1)C(Cc1ccccc1F)n1ccnc1 (centres undefined) |
| 880 nM | > 1000 nM | – | 28% | – | O=C(O)COCCO/N=C(\c1ccccc1)C(Cc1ccccc1)n1ccnc1 (centres undefined) |
| 70 nM | 320 nM | – | – | – | COc1ccc(CC(/C(=N/OCCCCC(=O)O)C2CCCCC2)n2ccnc2)cc1 (centres undefined) |
